Sampled rows, rich in hits. Any-hit rate of the full collection: about 2.9%.
Dynein transport = dynein cargo transport inhibition; z-score, hits read low; 3617.4 mouse cells, GR-EGFP nuclear translocation imaging; test concentration mostly 20 µM; stimulated with dexamethasone, 1 µM; active compounds read low; AID 1381; 0.47% of 220,000 active;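 active means plate z-score of nuclear minus cytoplasmic receptor signal below a set negative limit, without overly bright fluorescence or cell loss, cut at about -3.5 in these data, passing the limit was not always enough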;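 further: z-score of nuclear minus cytoplasmic ring GR-EGFP intensity difference per well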
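medium = tetracycline-free induction medium containing charcoal-stripped FBS | also added = 1.0 µM final dexamethasone stimulus | schedule = 48 h induction, 1 h compound, 30 min dex at 37 °C | technique = fixed, Hoechst-stained cells imaged at 10x for EGFP | measure = GR-EGFP nuclear translocation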
ATG4B inh = inhibitors of human ATG4B cysteine protease; Q9Y4P1; 0.51% of 340,000 active; ATG4B cleavage of LC3-PLA2, NBD-HPC fluorescence, 1 h; AID 504462; inhibition, % at 8.33 µM; in the data active means inhibition above about 40%
Target sequence (Q9Y4P1 whole entry, looked up): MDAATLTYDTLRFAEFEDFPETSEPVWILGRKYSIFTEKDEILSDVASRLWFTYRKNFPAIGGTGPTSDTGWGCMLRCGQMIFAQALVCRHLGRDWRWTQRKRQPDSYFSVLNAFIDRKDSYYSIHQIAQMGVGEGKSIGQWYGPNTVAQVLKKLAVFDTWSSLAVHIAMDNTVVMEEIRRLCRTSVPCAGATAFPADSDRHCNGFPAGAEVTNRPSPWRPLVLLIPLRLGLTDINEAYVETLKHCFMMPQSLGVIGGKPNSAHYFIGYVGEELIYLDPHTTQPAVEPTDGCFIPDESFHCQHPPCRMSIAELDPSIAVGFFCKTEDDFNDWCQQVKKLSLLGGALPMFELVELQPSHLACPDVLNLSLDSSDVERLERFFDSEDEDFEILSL
MEKK2mut PB1 HTS = signal of MEK5 binding to mutant human MEKK2 PB1 domain. bead flow cytometry, Alexa488-MEK5 binding to MEKK2 mutant. percent response, % at 10 µM. 0.35% of 290,000 active; in the data active means percent response above about 24%, passing the limit was not always enough
MEKK3 PB1 HTS = MEKK3-MEK5 PB1 interaction, increase or decrease; Q99759; bead-based flow cytometry, Alexa488-MEK5 binding to MEKK3; actives lie on both sides; 0 = blocked by unlabeled MEK5, 100 = vehicle; binding response (% of control), % at 10 µM; 1.4% of 290,000 active; AID 1529;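 active means binding response more than 3 SD above or below the average of its plate-row segment, actives on both sides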;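 further: Alexa488 bead fluorescence after subtracting the streptavidin-only scavenger bead signal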
B2AR ag = activates human beta-2 adrenergic receptor causing internalization; P07550; Am2.2-beta2AR cells, FAP receptor internalization, flow cytometry; response, % (no concentration beside the values); 0.43% of 340,000 active; AID 504454;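 active means response above a set limit, near 3 SD of response in nonfluorescent compounds, cut at about 42% in these data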
MEKK2wt PB1 HTS = raises or lowers MEK5 binding to wildtype human MEKK2 PB1 domain; binding response (% of control), % at 10 µM; bead flow cytometry, Alexa488-MEK5 binding to MEKK2 WT; actives lie on both sides; 1.1% of 290,000 active; in the data active means binding response below about 67% or above about 130%
Numbers stand for hits; 0 = inactive; - = no result given; [ ] = dose if it differs, or a comment.

SMILES | Dynein transport | ATG4B inh | MEKK2mut PB1 HTS | MEKK3 PB1 HTS | B2AR ag | MEKK2wt PB1 HTS
CCOC(=O)C1=C(C)N(c2ccccc2)C(=O)/C1=C\c1cccs1 | 0 | 0 | 0 | 0 | 91 | 0
Cn1ncc(Br)c1C(=O)NC1CCCCC1 | - | 0 | 0 | 0 | 0 | 0
CCCCNc1c(-c2ccc(SC(C)CC)c(OC)c2)nc2ccc(Cl)cn12 (stereo unspecified) | - | 0 | - | - | 52.0 | -
OCCNc1ncnc2c1c(-c1ccccc1)c(-c1ccccc1)n2Cc1ccco1 | 0 | 0 | 0 | 0 | 0 | 0
CC(NC(=O)C12CC3CC(CC(C3)C1)C2)C(=O)N/N=C/C1=C(N2CCOCC2)C(=C\c2cccc([N+](=O)[O-])c2)/CC1 (stereo unspecified) | 0 | 0 | 0 | 0 | 0 | 0
CN1CCCC1CCNc1ccc2sc3ccccc3c(=O)c2c1 (stereo unspecified) | - | 0 | 0 | 0 | 0 | 0
COc1ccc(Nc2oc(-c3ccco3)nc2S(=O)(=O)c2ccc(F)cc2)cc1 | 0 | 0 | 0 | 0 | 0 | 0
COc1cccc(-n2cc(C(=O)NCCCOC(C)C)c3ccccc3c2=O)c1 | - | 0 | 0 | 0 | 0 | 0
Cc1ccc2nc(=O)c(NNc3ccccc3)cnc2c1 | 0 | 0 | 0 | 0 | 0 | 0
O=C(Cn1ncc2c([nH]c3ccccc32)c1=O)Nc1ccc(CN2CCCCC2)cc1 | - | 0 | 25 | 0 | 0 | 147
CN(C)S(=O)(=O)c1cccc(NC(=O)COC(=O)/C=C/c2ccco2)c1 | 0 | 0 | 0 | 0 | 0 | 0
O=C(CN1CCN(c2ccc(F)cc2)CC1)Nc1ccccc1[N+](=O)[O-] | 0 | 0 | 0 | 0 | 0 | 0
Cc1n[nH]c(=S)n1/N=C/c1ccc(OCc2ccc(Cl)cc2)cc1 | 0 | 0 | 0 | 0 | 0 | 0
CCN(CC)/C(=N\S(=O)(=O)c1ccccc1C)c1ccccc1 | - | 0 | 0 | 0 | 0 | 0
C=CCN(C(=O)c1csnn1)C(C(=O)NC1CCCC1)c1c(F)cccc1Cl (stereo unspecified) | - | 0 | 0 | 0 | 0 | 153
CCCCc1cc2c(cn1)=C(OC(=O)c1cnc3ccccc3n1)C(C)(OC(=O)CC)C(=O)C=2 (stereo unspecified) | 0 | 0 | 0 | 0 | - | 143
O=[N+]([O-])c1ccccc1C1Nc2cccc3cccc(c23)N1 | 0 | 0 | 0 | 0 | 0 | 0
Fc1cccc(NC(=S)NCc2cccnc2)c1 | 0 | 0 | 0 | 0 | 0 | 0
O=C(CSc1cc(Cl)ccc1Cl)NCCCn1ccnc1 | - | 0 | 26.0 | 0 | 0 | 0
N#CC(C#N)=C1C=CC=CN1/C(=C\c1ccccc1)C(=O)c1cccs1 | 0 | 0 | 0 | 0 | 88 | 0
Cc1sc2ncnc(N/N=C/c3ccc(O)cc3)c2c1C | 0 | 0 | 0 | 0 | 0 | 0
Cn1cnnc1SCC(=O)n1c2ccccc2c2ccccc21 | 0 | 0 | 0 | 0 | 0 | 0
COc1cccc(NC(=O)CSc2nc3c(sc4ccccc43)c(=O)n2CCCN2CCCC2)c1 | - | 0 | 0 | 0 | 0 | 179.0
CCCn1nc([N+](=O)[O-])c(C(C#N)c2nc3ccccc3o2)c(Cl)c1=O (stereo unspecified) | 0 | 84 | 0 | 0 | 0 | 0
O=Cc1nccc2ccccc12 | - | 0 | - | - | 61 | -
SMILES | Dynein transport | ATG4B inh | MEKK2mut PB1 HTS | MEKK3 PB1 HTS | B2AR ag | MEKK2wt PB1 HTS
COC(=O)c1ccccc1NC(=O)C/C(C)=N/NC(=O)Cc1ccc(Cl)cc1 | - | - | 0 | 6.0[inhibitor] | 0 | 12[inhibitor]
COC1=CC(=O)c2ccccc2C1=O | - | 0 | - | - | 0 | -
CCn1c2ccccc2c2cc(NC(=O)CN3CCCC3)ccc21 | - | 0 | 0 | 0 | 0 | 139
CCN1CCN(CCCNC(=O)c2ccc(/C=C3/Oc4ccccc4N(Cc4cccc(C)c4)C3=O)cc2)CC1 | - | 0 | 34.0 | 0 | 0 | 169.0
COc1ccc(C)c2sc(N(CCN(C)C)C(=O)/C=C/c3cccs3)nc12 | - | 0 | 0 | 0 | 0 | 145.0
COc1cccc(C2c3cc4c(cc3OC(C)(N3CCCC3)C2C)OCO4)c1O (stereo unspecified) | - | 0 | - | - | 0 | -
CCN(CC(O)CON=C1c2ccccc2-c2ccccc21)S(=O)(=O)c1ccc(Cl)cc1 (stereo unspecified) | 0 | 0 | 0 | 0 | 0 | 0
Cc1nn(C(C)C)c(C)c1CN1CCC(C(=O)Nc2cccc(-c3cccc(F)c3)c2)CC1 | - | 0 | 0 | 0 | 0 | 135.0
COc1ccc(C(=O)N=c2sc3c(C)ccc(OC)c3n2C)cc1OC | 0 | 0 | 0 | 0 | 47.4 | 0
Cc1cccc(NC(=O)CSc2nc(C)c(Cc3ccccc3)c(=O)[nH]2)c1C | 0 | - | 0 | 0 | - | 0
N#C/C(=C\c1c(Cl)cccc1Cl)c1nc2ccccc2[nH]1 | 0 | 0 | 0 | 0 | 56 | 0
COc1ccc(/C=N/NC(=O)CNC(=O)COc2ccccc2)cc1 | 0 | 0 | 0 | 0 | 0 | 4.0
CC1=NNC(=O)/C1=C\c1cn(-c2ccccc2)nc1-c1ccc(Cl)cc1 | 0 | 0 | 0 | 0 | 108 | 0
Cc1cc(O)ccc1C1(c2ccc(O)cc2C)OC(=O)c2ccccc21 | 0 | 0 | 0 | 0 | 0 | 0
Cc1ccsc1C(=O)N(C)CC(=O)Nc1ccccc1Br | - | 0 | - | - | 0 | -
Oc1ccc(-c2nc3ccccc3s2)c(O)c1 | 0 | 0 | 0 | 0 | 0 | -2.0
O=C(Nc1ccc2oc(=O)ccc2c1)c1ccc(-c2cccc(Cl)c2)o1 | 0 | 0 | 0 | 0 | 45 | 0
CN(CCc1ccccc1)C(=O)c1ccc(NC(=O)Cc2ccc(NC(=O)C3CCCN(C(=O)C4CCCC4)C3)cc2)cc1 (stereo unspecified) | - | 0 | - | - | 0 | -
C=C1C(=O)C23C(O)C1CCC2C12CCCC(C)(COC(C)=O)C1C(O)C3(O)OC2 (stereo unspecified) | - | 0 | - | - | 57.7 | -
COC(=O)C1CC(O)CN1C(=O)Nc1ccccc1 (stereo unspecified) | 0 | 0 | 0 | 0 | 0 | 0

Bioassay records as filed in PubChem BioAssay.
